Test results published in ChEMBL document CHEMBL1155882, “Selective nucleoside triphosphate diphosphohydrolase-2 (NTPDase2) inhibitors: nucleotide mimetics derived from uridine-5'-carboxamide” (J Med Chem, 2008).
Active and inactive are the calls of the source. The calls are words filed in the database; no cut-off is given here.

Tests used:
[1] = target: P2Y purinoceptor 2 (Homo sapiens, UniProt P41231); assay: Antagonist activity at human P2Y2 receptor expressed in human 1321N1 cells assessed as inhibition of UTP-induced intracellular calcium mobilization by FLUOstar plate reader; assay type: functional, cell-based
Outline: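 Fura-2 AM-loaded astrocytoma cells expressing human P2Y2 receptor. Compound is tested at 0.1, 0.3, 1, 3, 10, 30 and 100 μM. The read-out is inhibition of UTP-induced intracellular calcium mobilization.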

[2] = target: T1, Ectonucleoside triphosphate diphosphohydrolase 8 (Homo sapiens, UniProt Q5MY95); assay: Inhibition of human NTPDase 8 expressed in COS7 cells; assay type: cell-based, COS-7
T1 sequence (Q5MY95 whole entry): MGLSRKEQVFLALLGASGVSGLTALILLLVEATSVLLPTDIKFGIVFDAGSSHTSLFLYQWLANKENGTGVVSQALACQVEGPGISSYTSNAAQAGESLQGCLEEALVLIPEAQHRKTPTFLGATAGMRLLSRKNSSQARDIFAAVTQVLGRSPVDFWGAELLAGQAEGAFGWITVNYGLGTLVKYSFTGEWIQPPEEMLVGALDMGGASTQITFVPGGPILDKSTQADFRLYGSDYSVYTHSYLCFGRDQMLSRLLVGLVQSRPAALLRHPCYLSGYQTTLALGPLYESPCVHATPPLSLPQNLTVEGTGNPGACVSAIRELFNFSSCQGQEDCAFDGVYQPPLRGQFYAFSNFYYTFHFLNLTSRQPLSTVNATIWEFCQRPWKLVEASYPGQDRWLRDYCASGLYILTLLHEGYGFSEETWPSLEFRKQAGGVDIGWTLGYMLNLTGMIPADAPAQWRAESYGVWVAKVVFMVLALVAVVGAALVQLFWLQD
Outline: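 NTPDase2 membranes come from stably transfected HEK 293 cells; NTPDase3 and NTPDase8 are transiently expressed in COS-7 cells as crude protein extracts. Buffer is 140 mM NaCl, 5 mM KCl, 1 mM MgCl2, 2 mM CaCl2, 10 mM HEPES pH 7.4, with 400 μM ATP, 37 °C, 10 min, stopped at 99 °C. Products are read by capillary electrophoresis (UV 210 nm, UMP internal standard).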

[3] = target: T2, P2Y purinoceptor 4 (Homo sapiens, UniProt P51582); assay: Antagonist activity at human P2Y4 receptor expressed in human 1321N1 cells assessed as inhibition of UTP-induced intracellular calcium mobilization at 100 uM by FLUOstar plate reader; assay type: functional, cell-based
Outline: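 Human 1321N1 astrocytoma cells express human P2Y2 or P2Y4, or rat P2Y6. Cells are loaded with Fura-2 AM and preincubated with compound at 100 μM. Inhibition of agonist-induced intracellular calcium release is read as Fura-2 fluorescence. The agonist is UTP for P2Y2 and P2Y4, and UDP for P2Y6.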

[4] = target: P2Y purinoceptor 6 (Rattus norvegicus) (UniProt Q63371); assay: Antagonist activity at rat P2Y6 receptor expressed in human 1321N1 cells assessed as inhibition of UDP-induced intracellular calcium mobilization by NOVOstar plate reader
[5] = Inhibition of rat NTPDase 3
[6] = target: T2, P2Y purinoceptor 4; assay: Antagonist activity at human P2Y4 receptor expressed in human 1321N1 cells assessed as inhibition of UTP-induced intracellular calcium mobilization by FLUOstar plate reader; assay type: functional, cell-based
[7] = target: P2Y purinoceptor 6 (Rattus norvegicus, UniProt Q63371); assay: Antagonist activity at rat P2Y6 receptor expressed in human 1321N1 cells assessed as inhibition of UDP-induced intracellular calcium mobilization by NOVOstar plate reader
Sequence of P2Y purinoceptor 6 (Q63371 whole entry): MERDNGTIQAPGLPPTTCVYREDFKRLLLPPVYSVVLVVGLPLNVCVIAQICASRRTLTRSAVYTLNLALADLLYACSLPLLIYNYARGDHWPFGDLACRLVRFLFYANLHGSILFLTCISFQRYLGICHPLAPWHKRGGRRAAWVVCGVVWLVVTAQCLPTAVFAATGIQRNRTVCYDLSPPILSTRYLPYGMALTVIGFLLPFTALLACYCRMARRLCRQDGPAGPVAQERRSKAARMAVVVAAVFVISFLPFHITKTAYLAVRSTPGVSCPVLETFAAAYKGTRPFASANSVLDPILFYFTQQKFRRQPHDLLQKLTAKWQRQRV

Sequence of P2Y purinoceptor 2 (P41231 whole entry): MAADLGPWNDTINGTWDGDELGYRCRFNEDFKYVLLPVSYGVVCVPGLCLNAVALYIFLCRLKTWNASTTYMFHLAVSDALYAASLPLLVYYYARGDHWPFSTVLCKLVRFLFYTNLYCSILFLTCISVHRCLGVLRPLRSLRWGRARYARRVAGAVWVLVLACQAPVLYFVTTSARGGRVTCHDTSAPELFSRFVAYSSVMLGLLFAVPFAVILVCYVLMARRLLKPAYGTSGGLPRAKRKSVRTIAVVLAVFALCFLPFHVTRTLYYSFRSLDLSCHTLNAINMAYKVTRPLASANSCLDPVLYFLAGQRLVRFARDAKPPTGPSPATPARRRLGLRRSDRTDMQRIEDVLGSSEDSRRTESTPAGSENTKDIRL
T2 sequence (P51582 whole entry): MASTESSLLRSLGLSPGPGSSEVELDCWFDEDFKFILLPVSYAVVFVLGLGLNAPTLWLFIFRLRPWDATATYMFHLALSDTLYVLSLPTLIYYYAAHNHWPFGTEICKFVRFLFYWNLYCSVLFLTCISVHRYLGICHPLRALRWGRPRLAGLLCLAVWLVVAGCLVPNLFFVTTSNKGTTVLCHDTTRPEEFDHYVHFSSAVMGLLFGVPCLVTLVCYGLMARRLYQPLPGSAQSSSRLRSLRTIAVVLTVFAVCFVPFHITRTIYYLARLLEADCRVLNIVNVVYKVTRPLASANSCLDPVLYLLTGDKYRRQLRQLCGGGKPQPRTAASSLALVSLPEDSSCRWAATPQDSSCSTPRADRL

| Activity [3] | IC50 [4] | Ki [5] | SMILES | IC50 [1] | Ki [2] | IC50 [6] | IC50 [7] |
| --- | --- | --- | --- | --- | --- | --- | --- |
| inactive | 27 µM | 12.7 µM | Cc1ccc(C(=O)Nc2ccc(S(=O)(=O)O)c3cc(S(=O)(=O)O)cc(S(=O)(=O)O)c23)cc1NC(=O)c1cccc(NC(=O)Nc2cccc(C(=O)Nc3cc(C(=O)Nc4ccc(S(=O)(=O)O)c5cc(S(=O)(=O)O)cc(S(=O)(=O)O)c45)ccc3C)c2)c1 [SURAMIN] | 50 µM | > 100 µM |  |  |
|  |  |  | Nc1c(S(=O)(=O)O)cc(Nc2ccc(Nc3nc(Cl)nc(Nc4cccc(S(=O)(=O)O)c4)n3)c(S(=O)(=O)O)c2)c2c1C(=O)c1ccccc1C2=O [RB 2] | 12 µM | > 100 µM | 5.75 µM | 4.34 µM |
